T cruzi HTS: inhibitors of intracellular Trypanosoma cruzi. intracellular Trypanosoma cruzi in host cells, plate reader. activity score (inhibition), % at 5.01 µM. 4.9% of 22,000 active; in the data active = activity score above about 55%;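 also: parasites and compound incubated about four days before reading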
INS-1E rescue: preserves ATP levels in cytokine-treated INS-1E cells | INS-1E cytokine-induced death, ATP luminescence, 48 h; normalised: neutral wells 0, positive control 100 | protection from cytokine-induced ATP loss, % at 10 µM | 0.1% of 20,000 active | AID 488910;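 active = mean replicate protection from cytokine-induced ATP loss at least 50% and at least 75% of replicates each reaching 50%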
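assay system = INS-1E rat insulinoma cells | amount = 8000 cells per well | medium = phenol-red-free RPMI with 5% fetal bovine serum | doses = one compound concentration, pin transfer | timing = 48 h cytokine plus compound treatment, 10 min reagent incubation | also added = IL-1β, TNF-α and IFN-γ cytokine mix | signal = CellTiter-Glo luminescence measuring cellular ATP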
A1 apoptosis 2: A1 inhibition read as caspase activation; MEF A1-2A-BIM cells, caspase-Glo luminescence, 3 h; percent of clofoctol response, DMSO zero; caspase activation, % (concentration not given with the values); 24,000 tested, under 10 active; AID 2465; in the data active = caspase activation above about 5.9%
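system = A1-2A-BIM-expressing MEF cells | quantity = 2500 MEF cells/well | dosing = 50 nL compound per well, pinned | schedule = overnight cell settling, then 3 h compound exposure, 37 °C | signal = luminescence from DEVD-luciferin Caspase-Glo reagent, 1:1 in 50 mM HEPES, 1 h RT | read-out = Caspase-3/7 activation, seen as rise in luminescence signal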
Large screens that a line does not name were inactive. The sample as a whole holds a higher share of hits than the screen did.

COc1ccc(S(=O)(=O)N(C)C[C@@H]2Oc3c(NC(=O)CCCCCC(=O)Nc4ccccc4N)cccc3C(=O)N([C@@H](C)CO)C[C@H]2C)cc1	none
C[C@@H]1CN([C@@H](C)CO)C(=O)Cc2cc(NC(=O)Nc3ccc4c(c3)OCO4)ccc2O[C@@H]1CN(C)C(=O)Nc1ccc(C(F)(F)F)cc1	none (no result: A1 apoptosis 2)
C[C@H]1CN([C@@H](C)CO)C(=O)Cc2cc(NC(=O)CCCCCC(=O)Nc3ccccc3N)ccc2O[C@H]1CN(C)Cc1ccccc1	none (no result: T cruzi HTS, INS-1E rescue)
CC(C)NC(=O)Nc1ccc2c(c1)C(=O)N([C@H](C)CO)C[C@@H](C)[C@H](CN(C)C(=O)Nc1ccc(C(F)(F)F)cc1)OCCCC[C@H](C)O2	none (no result: T cruzi HTS, INS-1E rescue)
C[C@@H]1CN([C@H](C)CO)C(=O)Cc2cc(NC(=O)Nc3ccc4c(c3)OCO4)ccc2O[C@H]1CN(C)C(=O)Nc1ccc(C(F)(F)F)cc1	none (no result: A1 apoptosis 2)
C[C@@H]1CCCCO[C@H](CN(C)C(=O)Nc2ccc(C(F)(F)F)cc2)[C@@H](C)CN([C@H](C)CO)C(=O)c2cc(NC(=O)c3ccccc3)ccc2O1	T cruzi HTS 59 (no result: A1 apoptosis 2)
C[C@@H]1CCCCO[C@H](CN(C)C(=O)Nc2ccc(C(F)(F)F)cc2)[C@@H](C)CN([C@H](C)CO)C(=O)c2cc(NC(=O)Nc3ccc4c(c3)OCO4)ccc2O1	T cruzi HTS 59 (no result: A1 apoptosis 2)
C[C@@H]1CN([C@@H](C)CO)C(=O)c2cccc(NS(=O)(=O)c3cn(C)cn3)c2O[C@H]1CN(C)CC1CCCCC1	T cruzi HTS 62 (no result: A1 apoptosis 2)
C[C@H](CO)N1C[C@H](C)[C@H](CN(C)C(=O)c2cc(-c3ccccc3)on2)OCc2cnnn2CCCC1=O	none (no result: INS-1E rescue, A1 apoptosis 2)
COc1ccc(NC(=O)Nc2ccc3c(c2)CC(=O)N([C@H](C)CO)C[C@@H](C)[C@@H](CN(C)S(=O)(=O)c2ccc(C)cc2)O3)cc1	none
C[C@H]1CN([C@@H](C)CO)C(=O)c2cccc(NC(=O)c3ccc(-c4nccs4)cc3)c2O[C@H]1CN(C)S(=O)(=O)c1ccccc1	none (no result: A1 apoptosis 2)
C[C@@H]1CN([C@H](C)CO)C(=O)Cc2cc(NC(=O)CCC(F)(F)F)ccc2O[C@@H]1CN(C)C	none
COc1ccc(S(=O)(=O)N(C)C[C@@H]2OCCCC[C@@H](C)Oc3ccc(NC(=O)Nc4ccc(C(F)(F)F)cc4)cc3C(=O)N([C@H](C)CO)C[C@@H]2C)cc1	T cruzi HTS 64.6 (no result: A1 apoptosis 2)
C[C@H]1CN([C@@H](C)CO)C(=O)Cc2cc(NC(=O)CCC(F)(F)F)ccc2O[C@@H]1CN(C)Cc1ccc(C(F)(F)F)cc1	T cruzi HTS 64.5 (no result: A1 apoptosis 2)
C[C@H](CO)N1C[C@H](C)[C@@H](CN(C)Cc2ccc(C(F)(F)F)cc2)Oc2c(NC(=O)Nc3ccc(F)cc3)cccc2C1=O	T cruzi HTS 74.4
C[C@@H]1CCCCO[C@@H](CN(C)C(=O)C2CCCCC2)[C@@H](C)CN([C@H](C)CO)C(=O)c2cc(NC(=O)Nc3ccc(C(F)(F)F)cc3)ccc2O1	T cruzi HTS 77 (no result: A1 apoptosis 2)
CC(C)(C)OC(=O)NC/C=N/NC(=O)c1ccccc1O	none (no result: A1 apoptosis 2)
COc1ccc(S(=O)(=O)Nc2ccc3c(c2)C(=O)N([C@H](C)CO)C[C@@H](C)[C@H](CN(C)S(=O)(=O)c2ccc(OC)cc2)O3)cc1	none
C[C@@H]1CCCCO[C@H](CN(C)Cc2ccc(C(F)(F)F)cc2)[C@@H](C)CN([C@H](C)CO)C(=O)c2cc(NC(=O)Nc3ccc(F)cc3)ccc2O1	T cruzi HTS 71.1 (no result: A1 apoptosis 2)
C[C@H]1CN([C@@H](C)CO)C(=O)c2cccc(NC(=O)NC3CCCCC3)c2O[C@H]1CN(C)Cc1ccc(-c2ccccc2)cc1	none (no result: A1 apoptosis 2)
C[C@H](CO)N1C[C@H](C)[C@H](CN(C)CC2CC2)Oc2c(NS(=O)(=O)c3cn(C)cn3)cccc2C1=O	none
COc1ccc(NC(=O)Nc2cccc3c2O[C@H](CN(C)CC2CCCCC2)[C@H](C)CN([C@H](C)CO)C3=O)cc1	none
O=C(CCCCCC(=O)Nc1ccccc1O)N/N=C/c1ccc2c(c1)OCCO2	none (no result: A1 apoptosis 2)
COC(=O)CCCCCCC(=O)N/N=C/c1ccc([N+](=O)[O-])s1	T cruzi HTS 81
C[C@H](CO)N1C[C@H](C)[C@@H](CN(C)S(=O)(=O)c2ccc(Cl)cc2)Oc2c(NC(=O)Nc3ccccc3)cccc2C1=O	T cruzi HTS 67.6
C[C@@H]1CN([C@H](C)CO)C(=O)Cc2cc(NS(=O)(=O)c3ccc(Cl)cc3)ccc2O[C@@H]1CN(C)S(=O)(=O)c1ccc(F)cc1	T cruzi HTS 67 (no result: A1 apoptosis 2)
C[C@@H]1CN([C@H](C)CO)C(=O)Cc2cc(NC(=O)Nc3ccc4c(c3)OCO4)ccc2O[C@@H]1CN(C)Cc1ccc2c(c1)OCO2	none
C[C@@H]1CN([C@H](C)CO)C(=O)c2cccc(NC(=O)C3CC3)c2O[C@@H]1CN(C)Cc1ccc(C(F)(F)F)cc1	none (no result: A1 apoptosis 2)
C[C@H](CO)N1C[C@H](C)[C@H](CN(C)C(=O)Nc2ccc(F)cc2)OCCCC[C@H](C)Oc2ccc(NC(=O)Nc3ccc(C(F)(F)F)cc3)cc2C1=O	none (no result: T cruzi HTS, INS-1E rescue)
